Experimental data: ChEMBL document CHEMBL1124568, “2,4-Diamino-5-benzylpyrimidines as antibacterial agents. 13. Some alkenyl derivatives with high in vitro activity against anaerobic organisms” (J Med Chem, 1989)
pIC50: −log10 of the molar value. ≈ marks a conversion by molar mass, not a printed value.

What was measured:
[1] = Half-life in dogs Plasma; assay type: ADME, organism-based, Canis lupus familiaris; details: dog
Procedure, shortened: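 Two fasted (18 h) male beagles received 5 mg/kg […] (free base), co-dosed with 5 mg/kg trimethoprim in propylene glycol. Jugular plasma was sampled from 0.17 to 24 h. Drug was extracted, separated by TLC and read by fluorescence densitometry. t1/2 came from least-squares linear regression of the postabsorption segment of the plasma curve.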

Phocaeicola vulgatus = test: Ratio of antibacterial (Bacteroides vulgatus) activities compared to that of trimethoprim and metronidazole; assay type: functional
[2] = tested on: Bacteroides thetaiotaomicron; test: Ratio of antibacterial (Bacteroides thetaiotaomicron) activities compared to that of trimethoprim and metronidazole; assay type: functional
Clostridioides difficile = test: Ratio of antibacterial (Clostridium difficile) activities compared to that of trimethoprim and metronidazole; assay type: functional
Clostridium perfringens = test: Ratio of antibacterial (Clostridium perfringens) activities compared to that of trimethoprim and metronidazole; assay type: functional
Dihydrofolate reductase [3] = target: T1, Dihydrofolate reductase (Rattus norvegicus, UniProt Q920D2); test: In vitro inhibition of rat liver dihydrofolate reductase.; details: read-out: I50
T1 sequence (Q920D2 whole entry): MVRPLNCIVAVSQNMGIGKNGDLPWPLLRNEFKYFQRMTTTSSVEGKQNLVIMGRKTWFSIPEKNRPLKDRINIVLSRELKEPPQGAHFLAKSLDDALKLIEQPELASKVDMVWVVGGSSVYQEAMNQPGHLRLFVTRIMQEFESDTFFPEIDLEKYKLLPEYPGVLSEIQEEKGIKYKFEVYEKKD

Escherichia coli [4] = test: Antibacterial (Escherichia coli) activity compared to trimethoprim.; assay type: functional
Procedure, shortened: (§1)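 Each MIC is divided by the MIC of trimethoprim run alongside. Serial dilutions were normally 0.1, 0.3, 1, 3, 10, etc., and occasionally 1, 5 and 10. For E. coli the value is the average over six strains.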

Fusobacterium nucleatum = test: Ratio of antibacterial (Fusobacterium nucleatum) activities compared to that of trimethoprim and metronidazole; assay type: functional
Klebsiella pneumoniae [5] = test: Antibacterial (Klebsiella pneumoniae CN3632) activity compared to trimethoprim.; assay type: functional; procedure, shortened: as §1
[6] = tested on: Mycolicibacterium smegmatis; test: Antibacterial (Mycobacterium smegmatis S3254) activity compared to trimethoprim.; assay type: functional; procedure, shortened: as §1
Pasteurella multocida = test: Antibacterial (Pasteurella multocides ATCC 6587) activity compared to trimethoprim.; assay type: functional; procedure, shortened: as §1
Proteus vulgaris [7] = test: Antibacterial (Proteus vulgaris CN329) activity compared to trimethoprim.; assay type: functional; procedure, shortened: as §1
[8] = Antibacterial (Salmonella typhi CN512) activity compared to trimethoprim.; assay type: functional, salmonella typhosa
Shigella flexneri = test: Antibacterial (Shigella flexneri CN6007) activity compared to trimethoprim.; assay type: functional; procedure, shortened: as §1
Serratia marcescens = test: Antibacterial (Serratia marcescens CN2398) activity compared to trimethoprim.; assay type: functional; procedure, shortened: as §1
Streptococcus pyogenes [9] = test: Antibacterial ([…] CN10) activity compared to trimethoprim.; assay type: functional; procedure, shortened: as §1
Staphylococcus aureus [10] = test: Antibacterial (Staphylococcus aureus CN491) activity compared to trimethoprim.; assay type: functional; procedure, shortened: as §1
Klebsiella aerogenes [11] = test: Antibacterial (Enterobacter aerogenes 2201/86) activity compared to trimethoprim.; assay type: functional; procedure, shortened: as §1
Klebsiella aerogenes [12] = test: Ratio of antibacterial (Enterobacter aerogenes, 2201/86) activities of compound and trimethoprim; assay type: functional; procedure, shortened: as §1
Klebsiella pneumoniae [13] = test: Ratio of antibacterial (Klebsiella pneumoniae CN3632) activities of compound and trimethoprim; assay type: functional; procedure, shortened: as §1
Proteus vulgaris [14] = test: Ratio of antibacterial (Proteus vulgaris CN329) activities of compound and trimethoprim; assay type: functional; procedure, shortened: as §1
Shigella dysenteriae = test: Ratio of antibacterial (Shigella dysentariae CN513) activities of compound and trimethoprim; assay type: functional
Staphylococcus aureus [15] = test: Ratio of antibacterial (Staphylococcus aureus CN491) activities of compound and trimethoprim; assay type: functional; procedure, shortened: as §1
Salmonella = test: Ratio of antibacterial (Salmonella typhi CN512) activities of compound and trimethoprim; assay type: functional, salmonella typhosa
Escherichia coli [16] = test: Ratio of antibacterial (Escherichia coli CN314) activities of compound and trimethoprim; assay type: functional
Dihydrofolate reductase [17] = target: T2, Dihydrofolate reductase (Escherichia coli, UniProt P0ABQ4); test: In vitro inhibition of dihydrofolate reductase of Escherichia coli; details: read-out: I50
T2 sequence (P0ABQ4 whole entry): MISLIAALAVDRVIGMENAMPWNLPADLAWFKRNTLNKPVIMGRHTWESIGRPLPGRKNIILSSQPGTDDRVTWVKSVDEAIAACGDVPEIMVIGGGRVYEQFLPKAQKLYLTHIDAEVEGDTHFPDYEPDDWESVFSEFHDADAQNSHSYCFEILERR
Procedure, shortened: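 The E. coli DHFR assay contained 1 nM enzyme, with the lower limit for I50 arbitrarily set at 2 nM. I50 was estimated from plots of % inhibition of steady-state velocity vs log inhibitor concentration.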

Streptococcus pyogenes [18] = test: Ratio of antibacterial (Streptococcus pyogenes CN10) activities of compound and trimethoprim

| Structure (SMILES) | half-life [1] [h] | MIC (Phocaeicola vulgatus) [µg/mL] | MIC [2] [µg/mL] | MIC (Clostridioides difficile) [µg/mL] | MIC (Clostridium perfringens) [µg/mL] | pIC50 (Dihydrofolate reductase [3]) | MIC (Escherichia coli [4]) [µg/mL] | MIC (Fusobacterium nucleatum) [µg/mL] | MIC (Klebsiella pneumoniae [5]) [µg/mL] | MIC [6] [µg/mL] | MIC (Pasteurella multocida) [µg/mL] | MIC (Proteus vulgaris [7]) [µg/mL] | MIC [8] [µg/mL] | MIC (Shigella flexneri) [µg/mL] | MIC (Serratia marcescens) [µg/mL] | MIC (Streptococcus pyogenes [9]) [µg/mL] | MIC (Staphylococcus aureus [10]) [µg/mL] | MIC (Klebsiella aerogenes [11]) [µg/mL] | also measured |
| --- | --- | --- | --- | --- | --- | --- | --- | --- | --- | --- | --- | --- | --- | --- | --- | --- | --- | --- | --- |
| C/C=C/c1cc(Cc2cnc(N)nc2N)cc(OC)c1OC | 2.25 | 0.8 | 1.6 | > 25 | > 25 | 4.24 | 6 (≈ 20 µM) | 0.8 | 10 (≈ 33.3 µM) | 3 (≈ 9.99 µM) | 10 (≈ 33.3 µM) | 3 (≈ 9.99 µM) | 3 (≈ 9.99 µM) | 10 (≈ 33.3 µM) | 1 (≈ 3.33 µM) | 0.1 (≈ 0.333 µM) | 0.1 (≈ 0.333 µM) | 10 (≈ 33.3 µM) | – |
| CCOc1cc(Cc2cnc(N)nc2N)cc(OC)c1OC | 3.13 | – | – | – | – | 3.85 | 2.6 (≈ 8.54 µM) | – | 1 (≈ 3.29 µM) | 1 (≈ 3.29 µM) | 1 (≈ 3.29 µM) | 1 (≈ 3.29 µM) | 1 (≈ 3.29 µM) | 1 (≈ 3.29 µM) | 3 (≈ 9.86 µM) | 0.3 (≈ 0.986 µM) | 0.3 (≈ 0.986 µM) | 1 (≈ 3.29 µM) | – |
| C=CCc1cc(Cc2cnc(N)nc2N)cc(CCC)c1O | – | 0.8 | 0.8 | > 25 | > 25 | 5.70 | 5 (≈ 16.8 µM) | 0.4 | 30 (≈ 101 µM) | 10 (≈ 33.5 µM) | 30 (≈ 101 µM) | 30 (≈ 101 µM) | 100 (≈ 335 µM) | 30 (≈ 101 µM) | 3 (≈ 10.1 µM) | 1 (≈ 3.35 µM) | 3 (≈ 10.1 µM) | 30 (≈ 101 µM) | – |
| CCCc1cc(Cc2cnc(N)nc2N)cc(OC)c1OC | – | 1.6 | 1.6 | > 25 | > 25 | 4.43 | 6 (≈ 19.8 µM) | 0.4 | 10 (≈ 33.1 µM) | 3 (≈ 9.92 µM) | 10 (≈ 33.1 µM) | 10 (≈ 33.1 µM) | 3 (≈ 9.92 µM) | 10 (≈ 33.1 µM) | 3 (≈ 9.92 µM) | 0.1 (≈ 0.331 µM) | 0.1 (≈ 0.331 µM) | 10 (≈ 33.1 µM) | – |
| C=CCc1cc(Cc2cnc(N)nc2N)cc(OC)c1OC | 0.84 | 1.6 | 1.6 | > 25 | > 25 | 4.30 | 6 (≈ 20 µM) | 0.4 | 10 (≈ 33.3 µM) | 3 (≈ 9.99 µM) | 10 (≈ 33.3 µM) | 10 (≈ 33.3 µM) | 3 (≈ 9.99 µM) | 10 (≈ 33.3 µM) | 3 (≈ 9.99 µM) | 0.3 (≈ 0.999 µM) | 0.1 (≈ 0.333 µM) | 10 (≈ 33.3 µM) | – |
| Cc1cc(Cc2cnc(N)nc2N)cc2c1OC(C)(C)C2 | – | – | – | – | – | 4.43 | – | – | – | – | – | – | – | – | – | – | – | – | MIC (Klebsiella aerogenes [12]): 30 µg/mL; MIC (Klebsiella pneumoniae [13]): 10 µg/mL; MIC (Proteus vulgaris [14]): 10 µg/mL; MIC (Shigella dysenteriae): 10 µg/mL; MIC (Staphylococcus aureus [15]): 3 µg/mL; MIC (Salmonella): 10 µg/mL; MIC (Escherichia coli [16]): 10 µg/mL; pIC50 (Dihydrofolate reductase [17]): 7.26; MIC (Streptococcus pyogenes [18]): 3 µg/mL |
| C/C=C/c1cc(Cc2cnc(N)nc2N)cc(/C=C/C)c1OC | – | 0.8 | 0.4 | 25 | 25 | 4.57 | 72 (≈ 232 µM) | 1.6 | 100 (≈ 322 µM) | 2 (≈ 6.44 µM) | 100 (≈ 322 µM) | > 50 | 100 (≈ 322 µM) | 100 (≈ 322 µM) | > 5 | 0.1 (≈ 0.322 µM) | 1 (≈ 3.22 µM) | 100 (≈ 322 µM) | – |
| COc1cc(Cc2cnc(N)nc2N)cc(CC(C)O)c1O (configuration not stated) | – | – | – | – | – | 4.44 | 4 (≈ 13.1 µM) | – | 10 (≈ 32.9 µM) | 3 (≈ 9.86 µM) | 3 (≈ 9.86 µM) | 30 (≈ 98.6 µM) | 10 (≈ 32.9 µM) | 3 (≈ 9.86 µM) | > 10 | 3 (≈ 9.86 µM) | 3 (≈ 9.86 µM) | 3 (≈ 9.86 µM) | – |
| C=CCOc1ccc(Cc2cnc(N)nc2N)cc1OC | – | – | – | > 25 | > 25 | 4.31 | 7.6 (≈ 26.5 µM) | 0.8 | 10 (≈ 34.9 µM) | 3 (≈ 10.5 µM) | 10 (≈ 34.9 µM) | 3 (≈ 10.5 µM) | 10 (≈ 34.9 µM) | 10 (≈ 34.9 µM) | 10 (≈ 34.9 µM) | 3 (≈ 10.5 µM) | 10 (≈ 34.9 µM) | 10 (≈ 34.9 µM) | – |
